According to ChEMBL document CHEMBL1123601, “Enantiomers of 1-ethyl-7-[3-[(ethylamino)methyl]-1-pyrrolidinyl]-6,8-difluoro-1,4- dihydro-4-oxo-3-quinoline-carboxylic acid: preparation and biological activity” (J Med Chem, 1987):
≈ marks a conversion by molar mass, not a printed value.

Legend:
Format in all cases: functional
Streptococcus pyogenes [1] = assay: Dose required to protect 50% of mice from lethal infection was measured on Streptococcus pyogenes C203 (s.c.); conditions: sc, read-out: PD50
Procedure, shortened: (§1)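 The lethal systemic infection in female CD-1 mice (18-22 g) was an intraperitoneal challenge of about 100 median lethal doses. Compound was given once at challenge in twofold rising doses, subcutaneously as an aqueous solution or orally by gavage in 5% gum acacia. PD50 was estimated by log probit from survival of groups of 8 mice, with experiments run in duplicate.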

Streptococcus pneumoniae [2] = assay: Minimum inhibitory concentration (MIC) of compound was measured on Streptococcus pneumoniae SV-1(gram positive organism)
Procedure, shortened: (§2)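 MICs (µg/mL) by standard microdilution (microtitration), with the enantiomers tested side by side with racemate across the organism panel. Aqueous stocks made up in 0.1 N NaOH or KOH. Performed in duplicate or triplicate; error of one serial dilution.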

Escherichia coli [3] = assay: Dose required to protect 50% of mice from lethal infection was measured on Escherichia coli vogel (subcutaneously); conditions: sc, read-out: PD50
Procedure, shortened: (§3)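 Female CD-1 mice (18-22 g) were challenged intraperitoneally with about 100 median lethal doses of E. coli in 5% hog gastric mucin. Single doses were given at challenge in a twofold rising series, subcutaneously as an aqueous solution or orally by gavage in 5% gum acacia. Groups of 8 mice per dose were used. PD50 was estimated from survival by log probit, with experiments run in duplicate.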

Streptococcus pyogenes [4] = assay: Dose required to protect 50% of mice from lethal infection was measured on Streptococcus pyogenes C203 (p.o. administration); conditions: po, read-out: PD50; procedure, shortened: as §1
Escherichia coli [5] = assay: Dose required to protect 50% of mice from lethal infection was measured on Escherichia coli vogel(peroral administration); conditions: po, read-out: PD50; procedure, shortened: as §3
Klebsiella pneumoniae = assay: Minimum inhibitory concentration (MIC) of compound was measured on Klebsiella pneumoniae MGH-2(gram negative organism); procedure, shortened: as §2
Enterococcus faecalis = assay: Minimum inhibitory concentration (MIC) of compound was measured on Streptococcus faecalis MGH-2(gram positive organism); procedure, shortened: as §2
Providencia rettgeri = assay: Minimum inhibitory concentration (MIC) of compound was measured on Providencia rettgeri H1771 (gram negative organism); procedure, shortened: as §2
Staphylococcus aureus [6] = assay: Minimum inhibitory concentration (MIC) of compound was measured on Staphylococcus aureus UC-76(gram positive organism); procedure, shortened: as §2
Streptococcus pneumoniae [7] = assay: Dose required to protect 50% of mice from lethal infection was measured on Streptococcus pneumoniae SV-1 (subcutaneously); conditions: sc, read-out: PD50
Procedure, shortened: (§4)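 Female CD-1 mice (18-22 g) received an intraperitoneal challenge of about 100 median lethal doses of S. pneumoniae in tryptic soy broth. A single dose was given at challenge in a twofold rising series, subcutaneously in aqueous solution or by oral gavage in 5% gum acacia. Survival of 8 mice per dose gave PD50 by log probit, with experiments run in duplicate.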

Streptococcus pneumoniae [8] = assay: Dose required to protect 50% of mice from lethal infection was measured on Streptococcus pneumoniae SV-1(peroral administration); conditions: po, read-out: PD50; procedure, shortened: as §4
Staphylococcus aureus [9] = assay: Minimum inhibitory concentration (MIC) of compound was measured on Staphylococcus aureus H228 (gram positive organism); procedure, shortened: as §2
Escherichia coli [10] = assay: Minimum inhibitory concentration (MIC) of compound was measured on Escherichia coli H560 (gram negative organism); procedure, shortened: as §2
Streptococcus pyogenes [11] = assay: Minimum inhibitory concentration (MIC) of compound was measured on Streptococcus pyogenes C203 (gram positive organism); procedure, shortened: as §2
Pseudomonas aeruginosa = assay: Minimum inhibitory concentration (MIC) of compound was measured on Pseudomonas aeruginosa UI-18(gram negative organism); procedure, shortened: as §2
Enterobacter cloacae = assay: Minimum inhibitory concentration (MIC) of compound was measured on Enterobacter cloacae HA 2646(gram negative organism); procedure, shortened: as §2
Escherichia coli [12] = assay: Concentration of compound needed to produce linear DNA at an intensity relative to oxolinic acid at 10 ug/mL was measured on Escherichia coli for gyrase-drug induced cleavage,.
Procedure, shortened: (§5)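 DNA gyrase from E. coli H560 cells. Endpoint is the minimum drug concentration (µg/mL) that converts closed circular DNA to linear DNA, through denaturation of the drug–gyrase–DNA complex, at an intensity relative to oxolinic acid at 10 µg/mL. Linear DNA is resolved by gel electrophoresis and stained with ethidium bromide. Runs in duplicate or triplicate; error of one serial dilution.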

Escherichia coli [13] = assay: Minimum inhibitory concentration (MIC) of compound was measured on Escherichia coli Vogel(gram negative organism); procedure, shortened: as §2
Escherichia coli [14] = assay: Minimum concentration of compound needed to produce linear DNA at an intensity relative to oxolinic acid at 10 ug/mL was measured on Escherichia coli for gyrase-drug induced cleavage.; procedure, shortened: as §5

Structure (SMILES): CCn1cc(C(=O)O)c(=O)c2cc(F)c(N3CCNCC3)cc21 [NORFLOXACIN]
- ED50 (Streptococcus pyogenes [1]): 45 mg/kg
- MIC (Streptococcus pneumoniae [2]): 1.6 µg/mL (≈ 5.01 µM)
- ED50 (Escherichia coli [3]): 0.7 mg/kg
- ED50 (Streptococcus pyogenes [4]): > 100 mg/kg
- ED50 (Escherichia coli [5]): 1 mg/kg
- MIC (Klebsiella pneumoniae): 0.05 µg/mL (≈ 0.157 µM)
- MIC (Enterococcus faecalis): 1.6 µg/mL (≈ 5.01 µM)
- MIC (Providencia rettgeri): 0.025 µg/mL (≈ 0.0783 µM)
- MIC (Staphylococcus aureus [6]): 0.05 µg/mL (≈ 0.157 µM)
- ED50 (Streptococcus pneumoniae [7]): > 100 mg/kg
- ED50 (Streptococcus pneumoniae [8]): 150 mg/kg
- MIC (Staphylococcus aureus [9]): 0.8 µg/mL (≈ 2.51 µM)
- MIC (Escherichia coli [10]): 0.1 µg/mL (≈ 0.313 µM)
- MIC (Streptococcus pyogenes [11]): 0.8 µg/mL (≈ 2.51 µM)
- MIC (Pseudomonas aeruginosa): 0.2 µg/mL (≈ 0.626 µM)
- MIC (Enterobacter cloacae): 0.1 µg/mL (≈ 0.313 µM)
- IC50 (Escherichia coli [12]): 5.5 µg/mL (≈ 17.2 µM)
- MIC (Escherichia coli [13]): 0.025 µg/mL (≈ 0.0783 µM)
- Concentration (Escherichia coli [14]): 1 µg/mL
